From PMC4326595 (Molecular cancer therapeutics, 2014) come the findings set out here.

Holding throughout (assay): HDAC-Glo I/II luminescent assay
Holding throughout (assay type): biochemical

The target of experiment [1] is HDAC 2 (Homo sapiens, UniProt Q92769). A digest of the protocol:
(§1)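 Recombinant human enzymes: HDAC1 C-terminal GST, HDAC2/8/10 C-terminal His, HDAC6 N-terminal GST, HDAC3 as NCOR1 complex; each at a level in the lower linear titration range giving similar signal. Test compound, 15-point 3-fold dilutions (DMSO), pre-incubated with enzyme 20–30 min, room temperature; HDAC-Glo I/II detection reagent added, luminescence read after 20 min. Quadruplicate wells; IC50 values determined.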

The target in experiment [2] is HDAC 1 (Homo sapiens, UniProt Q13547). Summed up:
as §1

For experiment [3], the target named is T1, HDAC 8 (Homo sapiens, UniProt Q9BY41).
T1 sequence (Q9BY41 1-377): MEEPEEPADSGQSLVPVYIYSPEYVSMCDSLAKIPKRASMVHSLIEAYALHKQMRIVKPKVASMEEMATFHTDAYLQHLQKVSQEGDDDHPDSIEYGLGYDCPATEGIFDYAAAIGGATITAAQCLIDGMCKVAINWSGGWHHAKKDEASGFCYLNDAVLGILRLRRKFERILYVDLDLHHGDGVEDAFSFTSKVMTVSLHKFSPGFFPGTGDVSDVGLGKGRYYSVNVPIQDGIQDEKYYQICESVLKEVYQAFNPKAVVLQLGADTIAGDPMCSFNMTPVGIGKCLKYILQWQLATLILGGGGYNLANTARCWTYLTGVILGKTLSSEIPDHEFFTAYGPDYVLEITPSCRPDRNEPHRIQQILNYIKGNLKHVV
Summed up:
as §1

Experiment [4] addresses HDAC 3/NCOR1 (Homo sapiens, UniProt O15379). Summed up:
as §1

The target of experiment [5] is T2, HDAC 10 (Homo sapiens, UniProt Q969S8).
T2 sequence (Q969S8 1-669): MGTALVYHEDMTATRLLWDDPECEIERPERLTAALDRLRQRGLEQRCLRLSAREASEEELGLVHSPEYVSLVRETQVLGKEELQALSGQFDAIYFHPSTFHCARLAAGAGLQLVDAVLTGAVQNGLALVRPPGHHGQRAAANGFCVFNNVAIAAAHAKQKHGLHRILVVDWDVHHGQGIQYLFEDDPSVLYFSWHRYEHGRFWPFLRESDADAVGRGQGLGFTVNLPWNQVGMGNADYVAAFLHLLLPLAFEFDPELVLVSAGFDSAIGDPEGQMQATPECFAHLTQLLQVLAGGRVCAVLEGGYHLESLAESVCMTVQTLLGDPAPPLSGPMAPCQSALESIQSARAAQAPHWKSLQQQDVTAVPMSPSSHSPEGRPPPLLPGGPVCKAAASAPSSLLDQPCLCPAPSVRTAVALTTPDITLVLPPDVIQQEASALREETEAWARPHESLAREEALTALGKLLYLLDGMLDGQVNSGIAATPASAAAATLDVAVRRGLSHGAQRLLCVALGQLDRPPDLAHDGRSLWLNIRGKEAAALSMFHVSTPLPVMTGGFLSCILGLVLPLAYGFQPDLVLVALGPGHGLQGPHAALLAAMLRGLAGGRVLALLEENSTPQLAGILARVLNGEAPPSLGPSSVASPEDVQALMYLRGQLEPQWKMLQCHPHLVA
A digest of the protocol: as §1

Experiment [6] concerns the target T3, HDAC 6 (Homo sapiens, UniProt Q9UBN7).
T3 sequence (Q9UBN7 1-1215): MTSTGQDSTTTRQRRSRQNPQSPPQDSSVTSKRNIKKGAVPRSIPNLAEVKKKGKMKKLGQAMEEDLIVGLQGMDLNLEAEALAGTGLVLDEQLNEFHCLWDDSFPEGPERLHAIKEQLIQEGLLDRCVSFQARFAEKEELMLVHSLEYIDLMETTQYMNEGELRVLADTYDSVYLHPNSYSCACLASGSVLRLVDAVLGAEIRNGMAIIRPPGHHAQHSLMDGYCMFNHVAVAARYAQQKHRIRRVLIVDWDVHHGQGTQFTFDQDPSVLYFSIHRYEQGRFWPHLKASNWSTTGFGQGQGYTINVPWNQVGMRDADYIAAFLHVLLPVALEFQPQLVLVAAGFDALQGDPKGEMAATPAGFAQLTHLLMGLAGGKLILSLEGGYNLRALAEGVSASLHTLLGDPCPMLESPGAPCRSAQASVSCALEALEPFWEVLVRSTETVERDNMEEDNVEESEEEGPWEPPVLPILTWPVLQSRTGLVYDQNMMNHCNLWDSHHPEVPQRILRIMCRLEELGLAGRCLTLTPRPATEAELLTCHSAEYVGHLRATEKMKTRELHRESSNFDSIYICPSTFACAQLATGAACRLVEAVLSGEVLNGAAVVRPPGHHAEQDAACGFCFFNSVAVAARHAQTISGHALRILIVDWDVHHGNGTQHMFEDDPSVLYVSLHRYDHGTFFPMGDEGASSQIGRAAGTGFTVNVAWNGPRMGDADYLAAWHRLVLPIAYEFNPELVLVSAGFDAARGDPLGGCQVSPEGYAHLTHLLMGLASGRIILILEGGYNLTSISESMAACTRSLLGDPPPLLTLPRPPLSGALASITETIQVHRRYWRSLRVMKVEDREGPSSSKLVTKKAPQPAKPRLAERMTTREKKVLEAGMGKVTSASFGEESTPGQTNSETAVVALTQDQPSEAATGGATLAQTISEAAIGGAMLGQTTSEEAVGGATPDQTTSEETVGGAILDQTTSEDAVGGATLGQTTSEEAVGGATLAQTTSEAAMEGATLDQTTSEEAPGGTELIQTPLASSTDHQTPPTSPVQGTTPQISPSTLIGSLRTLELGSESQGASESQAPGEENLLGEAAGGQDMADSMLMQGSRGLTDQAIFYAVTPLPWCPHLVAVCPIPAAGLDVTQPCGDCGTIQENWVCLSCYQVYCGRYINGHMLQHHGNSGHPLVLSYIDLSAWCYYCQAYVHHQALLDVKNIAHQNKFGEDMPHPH
Summed up:
as §1

Chain of HDAC 3/NCOR1 (O15379 whole entry): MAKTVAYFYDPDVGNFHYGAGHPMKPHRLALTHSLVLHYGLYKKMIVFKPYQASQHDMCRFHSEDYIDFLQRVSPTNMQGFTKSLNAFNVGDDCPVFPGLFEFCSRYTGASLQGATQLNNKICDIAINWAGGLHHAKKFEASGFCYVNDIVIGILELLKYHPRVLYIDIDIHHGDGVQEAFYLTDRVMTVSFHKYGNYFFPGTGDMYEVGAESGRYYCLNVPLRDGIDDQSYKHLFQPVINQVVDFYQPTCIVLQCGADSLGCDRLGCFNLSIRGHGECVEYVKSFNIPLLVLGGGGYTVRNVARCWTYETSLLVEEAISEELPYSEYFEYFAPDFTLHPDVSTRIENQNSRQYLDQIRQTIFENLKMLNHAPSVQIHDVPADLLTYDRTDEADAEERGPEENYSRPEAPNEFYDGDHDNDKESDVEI
Chain of HDAC 3/NCOR1 (O75376 whole entry partner): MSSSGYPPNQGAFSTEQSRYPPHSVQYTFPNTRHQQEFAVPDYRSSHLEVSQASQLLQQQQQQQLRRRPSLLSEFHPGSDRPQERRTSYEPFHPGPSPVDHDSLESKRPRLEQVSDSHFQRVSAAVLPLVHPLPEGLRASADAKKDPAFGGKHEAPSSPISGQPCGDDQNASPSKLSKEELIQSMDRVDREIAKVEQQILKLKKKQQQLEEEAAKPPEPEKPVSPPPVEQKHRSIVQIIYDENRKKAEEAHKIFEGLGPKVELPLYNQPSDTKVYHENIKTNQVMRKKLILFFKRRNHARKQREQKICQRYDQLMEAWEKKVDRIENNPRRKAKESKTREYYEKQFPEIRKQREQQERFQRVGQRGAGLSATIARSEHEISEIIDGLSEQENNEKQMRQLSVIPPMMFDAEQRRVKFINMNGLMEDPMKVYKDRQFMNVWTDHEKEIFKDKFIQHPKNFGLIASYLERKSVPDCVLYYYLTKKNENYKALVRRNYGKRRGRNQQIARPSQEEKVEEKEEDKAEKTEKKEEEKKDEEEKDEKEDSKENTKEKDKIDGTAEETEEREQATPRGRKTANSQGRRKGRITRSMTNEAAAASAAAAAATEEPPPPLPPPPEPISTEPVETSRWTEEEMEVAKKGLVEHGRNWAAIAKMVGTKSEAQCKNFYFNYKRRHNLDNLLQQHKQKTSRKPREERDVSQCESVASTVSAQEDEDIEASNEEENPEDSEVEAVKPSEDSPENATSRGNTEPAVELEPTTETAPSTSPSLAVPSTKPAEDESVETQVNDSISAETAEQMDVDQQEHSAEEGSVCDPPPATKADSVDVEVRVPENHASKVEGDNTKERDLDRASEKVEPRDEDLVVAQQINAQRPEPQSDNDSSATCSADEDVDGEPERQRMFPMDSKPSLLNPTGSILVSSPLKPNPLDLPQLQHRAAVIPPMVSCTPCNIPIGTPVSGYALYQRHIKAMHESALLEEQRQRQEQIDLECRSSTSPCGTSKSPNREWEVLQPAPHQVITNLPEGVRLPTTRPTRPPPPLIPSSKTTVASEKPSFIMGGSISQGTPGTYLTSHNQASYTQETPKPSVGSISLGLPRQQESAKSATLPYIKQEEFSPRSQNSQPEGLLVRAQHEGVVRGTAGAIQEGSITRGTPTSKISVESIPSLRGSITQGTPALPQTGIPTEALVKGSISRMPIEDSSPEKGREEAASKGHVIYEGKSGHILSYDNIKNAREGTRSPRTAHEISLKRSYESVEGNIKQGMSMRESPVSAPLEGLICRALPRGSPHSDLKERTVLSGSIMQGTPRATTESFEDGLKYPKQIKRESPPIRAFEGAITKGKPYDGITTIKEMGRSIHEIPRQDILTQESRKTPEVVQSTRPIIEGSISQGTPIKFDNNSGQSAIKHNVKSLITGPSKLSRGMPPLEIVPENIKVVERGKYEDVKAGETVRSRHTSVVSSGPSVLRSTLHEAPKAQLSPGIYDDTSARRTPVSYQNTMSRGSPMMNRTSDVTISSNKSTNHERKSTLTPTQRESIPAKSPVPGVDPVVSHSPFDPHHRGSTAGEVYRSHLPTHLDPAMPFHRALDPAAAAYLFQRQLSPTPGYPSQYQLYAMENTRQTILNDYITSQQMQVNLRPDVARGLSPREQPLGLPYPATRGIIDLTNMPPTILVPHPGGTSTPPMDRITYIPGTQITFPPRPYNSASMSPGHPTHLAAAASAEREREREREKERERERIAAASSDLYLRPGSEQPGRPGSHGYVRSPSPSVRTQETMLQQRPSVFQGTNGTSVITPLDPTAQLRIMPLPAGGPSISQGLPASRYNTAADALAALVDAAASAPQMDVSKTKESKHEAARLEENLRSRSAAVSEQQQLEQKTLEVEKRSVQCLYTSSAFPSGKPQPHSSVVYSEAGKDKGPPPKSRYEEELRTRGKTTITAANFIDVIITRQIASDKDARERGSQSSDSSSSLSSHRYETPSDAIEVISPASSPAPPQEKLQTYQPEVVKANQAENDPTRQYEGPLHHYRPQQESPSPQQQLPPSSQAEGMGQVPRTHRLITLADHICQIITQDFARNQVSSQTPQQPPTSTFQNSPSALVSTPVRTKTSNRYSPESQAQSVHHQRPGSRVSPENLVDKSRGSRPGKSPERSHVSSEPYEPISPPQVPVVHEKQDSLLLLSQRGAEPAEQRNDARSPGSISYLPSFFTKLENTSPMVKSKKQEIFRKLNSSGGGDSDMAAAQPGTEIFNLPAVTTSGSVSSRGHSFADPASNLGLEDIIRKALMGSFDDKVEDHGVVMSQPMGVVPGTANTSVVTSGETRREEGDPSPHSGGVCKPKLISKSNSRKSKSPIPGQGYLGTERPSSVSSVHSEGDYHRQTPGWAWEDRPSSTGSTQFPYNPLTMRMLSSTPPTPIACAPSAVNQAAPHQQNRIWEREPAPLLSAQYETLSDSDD
Chain of HDAC 2 (Q92769 whole entry): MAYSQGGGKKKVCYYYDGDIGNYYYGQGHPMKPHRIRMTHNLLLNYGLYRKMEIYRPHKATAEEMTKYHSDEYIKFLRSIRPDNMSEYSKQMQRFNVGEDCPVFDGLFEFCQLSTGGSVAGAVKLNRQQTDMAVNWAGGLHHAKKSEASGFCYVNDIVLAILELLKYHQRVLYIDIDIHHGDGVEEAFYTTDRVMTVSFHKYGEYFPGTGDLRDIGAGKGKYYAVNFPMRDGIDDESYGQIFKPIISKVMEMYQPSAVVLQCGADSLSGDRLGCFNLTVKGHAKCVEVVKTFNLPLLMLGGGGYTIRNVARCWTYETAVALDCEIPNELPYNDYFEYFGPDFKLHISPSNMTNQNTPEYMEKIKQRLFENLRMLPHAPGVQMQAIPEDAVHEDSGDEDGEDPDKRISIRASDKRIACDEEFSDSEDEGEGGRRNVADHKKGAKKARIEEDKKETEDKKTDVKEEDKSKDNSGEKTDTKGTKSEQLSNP
Chain of HDAC 1 (Q13547 whole entry): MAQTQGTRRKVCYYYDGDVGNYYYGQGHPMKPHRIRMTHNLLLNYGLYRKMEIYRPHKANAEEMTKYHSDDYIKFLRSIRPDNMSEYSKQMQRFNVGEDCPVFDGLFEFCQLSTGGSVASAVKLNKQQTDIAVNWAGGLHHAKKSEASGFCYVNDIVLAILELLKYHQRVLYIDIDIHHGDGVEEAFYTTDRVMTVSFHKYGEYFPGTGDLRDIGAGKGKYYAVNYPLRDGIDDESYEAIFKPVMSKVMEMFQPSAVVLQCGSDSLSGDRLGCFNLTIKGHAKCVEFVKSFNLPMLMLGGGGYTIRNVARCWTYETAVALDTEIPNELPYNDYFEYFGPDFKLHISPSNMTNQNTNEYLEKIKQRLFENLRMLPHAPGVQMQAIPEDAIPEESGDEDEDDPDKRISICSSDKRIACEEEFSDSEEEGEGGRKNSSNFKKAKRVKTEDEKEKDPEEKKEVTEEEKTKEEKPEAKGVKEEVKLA

`COc1ccc(C=NNC(=O)CCCCCCC(=O)NO)cc1` [AB3]: the IC50 – broadly, the point on the concentration scale where inhibition reaches its midpoint – in experiment [1] was determined as 3.12 nM; in experiment [2], 2.28 nM; in experiment [3] it was 60.3 nM; in experiment [4], 1.82 nM; in experiment [5], 11.1 nM; in experiment [6], 35.8 nM.
